Experimental data: ChEMBL document CHEMBL5661970 (Cancer Res, 2006)
The source made the active and inactive calls. No cut-off for these calls is given here.

How the values were obtained:
SK-HEP1 = assay: Antitumor activity against human SK-HEP1 cells xenografted in gamma-irradiation induced RH-rnu/rnu athymic rat assessed as tumor growth inhibition at 1.0 mg/kg, po administered once daily for 2 weeks and measured on day 14 relative to control; type: functional; settings: SK-HEP1, light or radiation study, 336 h, read-out: TGI
[1] = Cmax in F344/N JcL-rnu athymic rat at 0.04 mg/kg, po measured upto 72 hrs by HPLC-MS/MS analysis; type: ADME, organism-based; settings: in vivo
Summary of the method: (§1)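 Female F344/N JcL-rnu rats, four per group, single p.o. dose suspended in 0.5% methyl cellulose. Tail-vein blood sampled at set times to 72 h. Serum spiked with internal standard, deproteinated with acetonitrile, analysed by HPLC-MS/MS. Parameters derived by noncompartmental analysis.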

[2] = Half life in F344/N JcL-rnu athymic rat at 0.04 mg/kg, po measured upto 72 hrs by HPLC-MS/MS analysis; type: ADME, organism-based; settings: in vivo; summary of the method: as §1
Ephrin type-B receptor 2 = Ephrin type-B receptor 2 (Homo sapiens, UniProt P29323); assay: Inhibition of EphB2 (unknown origin) in presence of ATP
Summary of the method: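 Cell-free kinase assay using recombinant tyrosine kinases with 1 μmol/L ATP, run in quadruplicate. IC50 values determined.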

[3] = target: Fibroblast growth factor receptor 4 (Homo sapiens, UniProt P22455); assay: Inhibition of FGFR-4 (unknown origin) in presence of ATP
[4] = Tmax in F344/N JcL-rnu athymic rat at 0.2 mg/kg, po measured upto 72 hrs by HPLC-MS/MS analysis; type: ADME, organism-based; settings: in vivo; summary of the method: as §1
Calu-6 [5] = assay: Antitumor activity against human Calu-6 cells xenografted in RH-rnu/rnu athymic rat assessed as decreased microvessel density at 0.2 mg/kg, po administered for 14 days by immunofluorescence staining analysis relative to control; type: functional; design: scale not given: the % may be the effect or the level left; settings: time 14 day
[6] = Antitumor activity against human CGL-9 cells xenografted in gamma-irradiation induced RH-rnu/rnu athymic rat assessed as tumor growth inhibition at 1.0 mg/kg, po administered once daily for 2 weeks and measured on day 14 relative to control; type: functional; settings: CGL-9, light or radiation study, 336 h, read-out: TGI
Summary of the method: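 Human tumor cells inoculated s.c. in right flank of athymic rats 24 h after whole-body γ-irradiation (7 Gy, Co60); established ~1,500 mm3 tumors excised and 20-30 mg fragments implanted s.c. in irradiated rats. Oral dosing in 0.5% methyl cellulose vehicle from randomization (day 0). Tumor volume measured twice weekly by calipers, (length × width²) × 0.5; TGI% versus vehicle on day 14.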

MDA-MB-231 = assay: Antitumor activity against human MDA-MB-231 cells xenografted in gamma-irradiation induced RH-rnu/rnu athymic rat assessed as relative tumor volume at 1 mg/kg, po administered once daily for 2 weeks and measured on day 7; type: functional
Summary of the method: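 Tumor fragments were grown in γ-irradiated (7 Gy) athymic rats, followed by once-daily oral dosing at 1 mg/kg for 2 weeks. Tumor volume was measured with calipers as length×width²×0.5. Relative tumor volume was calculated as volume on day x divided by volume on day 0.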

SK-OV-3 [7] = assay: Antitumor activity against human SK-OV-3 cells xenografted in gamma-irradiation induced RH-rnu/rnu athymic rat assessed as tumor growth inhibition at 0.2 mg/kg, po administered once daily for 2 weeks and measured on day 14 relative to control; type: functional; settings: SK-OV-3, light or radiation study, 336 h, read-out: TGI
HUVEC = assay: Inhibition of cell migration in VEGF-induced serum-starved human HUVEC cells at >= 10 nmol/L incubated for 22 hrs by calcein AM staining based fluorescence plate reader analysis; type: functional
Summary of the method: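 HUVECs starved 5 h in EBM-2 with 0.1% BSA, placed in upper chamber of microchamber plate; lower chamber held 10 ng/mL VEGF, 0.1% FBS, 0.1% BSA. Compound in both chambers. After 22 h, migrated cells stained with 4 μg/mL calcein AM, read at 485/530 nm; 100%/0% set with/without VEGF in 0.1% DMSO; n = 10.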

[8] = Cmax in F344/N JcL-rnu athymic rat at 0.2 mg/kg, po measured upto 72 hrs by HPLC-MS/MS analysis; type: ADME, organism-based; settings: in vivo; summary of the method: as §1
Calu-6 [9] = assay: Antitumor activity against human Calu-6 cells xenografted in RH-rnu/rnu athymic rat assessed as increased ratio of enlarged vessels with >100 uM diameter in tumor at 1 mg/kg, po administered for 14 days by H33342 dye based fluorescence microscopic analysis relative to control; type: functional; settings: time 14 day
Summary of the method: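 Calu-6 tumor-bearing athymic rats, three per group, received oral drug at 0.2 or 1 mg/kg or vehicle on days 0-13. They were killed 1 min after i.v. H33342 at 20 mg/kg on day 13. 10 µm cryosections were cut from five tumor levels at least 200 µm apart and examined under UV epifluorescence. The major axis of fluorescent halos around vessels was measured by image analysis, with a Mann-Whitney test.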

SK-OV-3 [10] = assay: Antitumor activity against human SK-OV-3 cells xenografted in gamma-irradiation induced RH-rnu/rnu athymic rat assessed as tumor growth inhibition at 1.0 mg/kg, po administered once daily for 2 weeks and measured on day 14 relative to control; type: functional; settings: SK-OV-3, light or radiation study, 336 h, read-out: TGI
DU-145 = assay: Antitumor activity against human DU-145 cells xenografted in gamma-irradiation induced RH-rnu/rnu athymic rat assessed as tumor growth inhibition at 1.0 mg/kg, po administered once daily for 2 weeks and measured on day 14 relative to control; type: functional; settings: DU-145, light or radiation study, 336 h, read-out: TGI
Summary of the method: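 Rats were γ-irradiated with 7 Gy whole body, and 24 h later received s.c. tumor cells. Fragments (20-30 mg) from ~1,500 mm3 tumors were then implanted s.c. into irradiated athymic rats. Oral dosing at 0.2 or 1 mg/kg or vehicle ran once daily for 2 weeks from day 0. Tumors were measured with calipers twice weekly (length×width²×0.5). TGI% was taken versus vehicle on day 14 (BxPC-3: day 13), with an unpaired t test on RTV.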

A549 = assay: Antitumor activity against human A549 cells xenografted in F344/N Jcl-rnu athymic rat assessed as increase in percentage of necrotic areas in tumor by H and E staining based assay
[11] = Apparent oral clearance in F344/N JcL-rnu athymic rat at 0.04 mg/kg, po measured upto 72 hrs by HPLC-MS/MS analysis; type: ADME, organism-based; settings: in vivo; summary of the method: as §1
[12] = Minimum concentration at steady state in F344/N JcL-rnu athymic rat at 0.2 mg/kg/day, po measured upto 72 hrs by HPLC-MS/MS analysis; type: ADME, organism-based; settings: in vivo
Summary of the method: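 Steady-state serum levels for repeated oral 0.2 mg/kg daily dosing were simulated from single-dose serum data (female F344/N JcL-rnu rats, four per group, tail-vein sampling to 72 h, HPLC-MS/MS, noncompartmental analysis), not measured directly.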

ZR-75-1 = assay: Antitumor activity against human ZR-75-1 cells xenografted in gamma-irradiation induced RH-rnu/rnu athymic rat assessed as tumor growth inhibition at 0.2 mg/kg, po administered once daily for 2 weeks and measured on day 14 relative to control; type: functional; settings: ZR-75-1, light or radiation study, 336 h, read-out: TGI

Sequence of Fibroblast growth factor receptor 4 (P22455 whole entry): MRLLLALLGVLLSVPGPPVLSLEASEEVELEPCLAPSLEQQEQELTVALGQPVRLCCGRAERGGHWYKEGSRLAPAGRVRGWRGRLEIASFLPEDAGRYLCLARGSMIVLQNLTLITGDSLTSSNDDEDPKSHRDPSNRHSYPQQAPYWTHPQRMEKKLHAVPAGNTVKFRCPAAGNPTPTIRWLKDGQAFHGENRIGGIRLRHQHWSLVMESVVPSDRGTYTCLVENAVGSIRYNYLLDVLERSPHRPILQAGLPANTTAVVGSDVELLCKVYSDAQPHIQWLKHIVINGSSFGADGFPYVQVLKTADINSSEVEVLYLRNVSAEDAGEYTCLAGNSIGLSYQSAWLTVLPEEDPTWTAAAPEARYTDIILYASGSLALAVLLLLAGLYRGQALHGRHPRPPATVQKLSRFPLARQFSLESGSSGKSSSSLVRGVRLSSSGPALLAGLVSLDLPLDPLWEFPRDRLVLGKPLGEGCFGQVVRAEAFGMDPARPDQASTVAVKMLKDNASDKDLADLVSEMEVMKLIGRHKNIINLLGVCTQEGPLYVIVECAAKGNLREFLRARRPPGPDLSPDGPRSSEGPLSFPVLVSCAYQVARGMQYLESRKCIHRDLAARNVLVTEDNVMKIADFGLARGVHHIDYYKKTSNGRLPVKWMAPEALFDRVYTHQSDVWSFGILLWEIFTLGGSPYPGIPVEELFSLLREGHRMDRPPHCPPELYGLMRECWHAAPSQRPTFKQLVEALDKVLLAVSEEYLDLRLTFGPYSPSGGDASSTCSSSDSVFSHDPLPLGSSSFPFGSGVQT
Sequence of Ephrin type-B receptor 2 (P29323 whole entry): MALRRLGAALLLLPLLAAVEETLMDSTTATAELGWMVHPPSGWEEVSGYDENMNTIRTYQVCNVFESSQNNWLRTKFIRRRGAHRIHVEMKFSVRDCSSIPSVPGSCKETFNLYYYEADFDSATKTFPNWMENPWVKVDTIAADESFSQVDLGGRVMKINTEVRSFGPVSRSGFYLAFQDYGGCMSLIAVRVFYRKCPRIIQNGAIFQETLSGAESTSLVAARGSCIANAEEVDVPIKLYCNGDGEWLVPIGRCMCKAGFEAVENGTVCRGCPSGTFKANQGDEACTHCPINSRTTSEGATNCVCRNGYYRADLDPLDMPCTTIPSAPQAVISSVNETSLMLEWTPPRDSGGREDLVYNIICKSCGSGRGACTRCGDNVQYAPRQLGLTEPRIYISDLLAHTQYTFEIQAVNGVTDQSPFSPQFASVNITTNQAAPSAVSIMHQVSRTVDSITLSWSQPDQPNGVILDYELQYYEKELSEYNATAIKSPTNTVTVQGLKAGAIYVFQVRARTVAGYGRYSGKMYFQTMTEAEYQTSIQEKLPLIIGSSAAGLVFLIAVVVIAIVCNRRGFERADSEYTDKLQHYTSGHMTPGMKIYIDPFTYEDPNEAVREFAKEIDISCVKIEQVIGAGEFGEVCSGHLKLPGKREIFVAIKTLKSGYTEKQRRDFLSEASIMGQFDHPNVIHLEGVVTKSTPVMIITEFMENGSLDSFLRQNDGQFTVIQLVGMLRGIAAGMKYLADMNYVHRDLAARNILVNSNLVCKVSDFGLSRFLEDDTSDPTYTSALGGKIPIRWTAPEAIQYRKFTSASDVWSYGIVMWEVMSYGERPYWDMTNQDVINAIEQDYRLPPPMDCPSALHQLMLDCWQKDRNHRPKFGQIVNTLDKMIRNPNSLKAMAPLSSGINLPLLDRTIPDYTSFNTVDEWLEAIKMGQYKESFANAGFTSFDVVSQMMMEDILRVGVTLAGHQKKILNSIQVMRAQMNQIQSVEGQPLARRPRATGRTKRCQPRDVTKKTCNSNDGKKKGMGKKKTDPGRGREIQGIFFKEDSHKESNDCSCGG

SMILES: COc1cc2nccc(Oc3ccc(NC(=O)Nc4cc(C)on4)c(Cl)c3)c2cc1OC [TIVOZANIB]
- inhibition in vivo at 1 mg/kg (SK-HEP1): 89.9%
- Cmax [1]: 21.6 ng/mL
- half-life [2]: 9.25 h
- IC50 (Ephrin type-B receptor 2): 24 nM
- IC50 [3]: > 1000 nM
- Tmax [4]: 2.63 h
- Activity (Calu-6 [5]): 42.5%
- inhibition in vivo at 1 mg/kg [6]: 96.2%
- Activity (MDA-MB-231): 0.89
- inhibition in vivo at 0.2 mg/kg (SK-OV-3 [7]): 93.4%
- inhibition (HUVEC): Active
- Cmax [8]: 108 ng/mL
- Activity (Calu-6 [9]): 30.3%
- inhibition in vivo at 1 mg/kg (SK-OV-3 [10]): 99.2%
- inhibition in vivo at 1 mg/kg (DU-145): > 100%
- Activity (A549): Active
- CL/F [11]: 2.03 mL/min/kg
- Cminss [12]: 22.2 ng/mL
- inhibition in vivo at 0.2 mg/kg (ZR-75-1): 77.2%
